{"source": "ChEMBL document CHEMBL1136421", "about": "“New tetrahydrobenzindoles as potent and selective 5-HT(7) antagonists with increased In vitro metabolic stability” (Bioorg Med Chem Lett, 2003)", "key": {"[1]": {"molecular_target": "T1, 5-hydroxytryptamine receptor 7 (Homo sapiens, UniProt P34969)", "T1 sequence (P34969 whole entry)": "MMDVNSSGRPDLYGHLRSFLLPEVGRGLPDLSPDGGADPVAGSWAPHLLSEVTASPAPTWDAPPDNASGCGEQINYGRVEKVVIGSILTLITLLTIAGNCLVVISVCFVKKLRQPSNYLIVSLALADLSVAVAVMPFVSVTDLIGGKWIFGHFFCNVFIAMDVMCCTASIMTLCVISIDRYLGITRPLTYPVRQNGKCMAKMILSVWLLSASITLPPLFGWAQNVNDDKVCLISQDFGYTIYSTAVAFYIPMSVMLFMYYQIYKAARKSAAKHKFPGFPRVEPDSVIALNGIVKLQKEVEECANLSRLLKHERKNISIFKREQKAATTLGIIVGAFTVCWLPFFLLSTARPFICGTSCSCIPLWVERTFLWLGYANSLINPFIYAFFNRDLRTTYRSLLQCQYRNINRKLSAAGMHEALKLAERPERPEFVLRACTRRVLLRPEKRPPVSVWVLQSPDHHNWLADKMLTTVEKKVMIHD", "assay": "Ability to displace the radioligand [3H]5-carboximidotryptamine ([3H]-5-CT) from cloned human 5-hydroxytryptamine 7 receptor expressed in COS-7 cells", "assay_type": "cell-based", "outline": "(§1)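 Displacement of [3H]5-CT from cloned human 5-HT7 receptor expressed in COS-7 cells. Affinity reported as pKi, given as mean ± SE of 8–12 values.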"}, "[2]": {"molecular_target": "T2, Serotonin 2 (5-HT2) receptor (Rattus norvegicus, UniProt P30994+P08909+P14842)", "assay": "Binding affinity towards 5-hydroxytryptamine 2 receptor by the displacement of [3H]ketanserin in rat cerebral cortex membrane", "assay_type": "cell membranes", "outline": "(§2)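 Displacement of [3H]ketanserin from rat cerebral cortex membranes at the 5-HT2 site. Affinity reported as pKi, given as mean ± SE of 8–12 values.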"}, "[3]": {"molecular_target": "5-hydroxytryptamine receptor 1B (Homo sapiens, UniProt P28222)", "sequence (P28222 whole entry)": "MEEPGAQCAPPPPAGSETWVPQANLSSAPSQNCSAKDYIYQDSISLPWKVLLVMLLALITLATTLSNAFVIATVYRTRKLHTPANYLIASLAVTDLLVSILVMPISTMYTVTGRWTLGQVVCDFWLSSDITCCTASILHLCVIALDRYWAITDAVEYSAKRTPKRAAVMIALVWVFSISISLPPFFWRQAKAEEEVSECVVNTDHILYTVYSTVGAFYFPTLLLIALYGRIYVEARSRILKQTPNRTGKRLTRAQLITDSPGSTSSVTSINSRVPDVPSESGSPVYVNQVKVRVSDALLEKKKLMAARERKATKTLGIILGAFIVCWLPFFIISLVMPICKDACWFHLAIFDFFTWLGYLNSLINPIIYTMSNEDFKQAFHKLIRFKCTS", "assay": "Binding affinity towards 5-HT1B receptor by the displacement of [3H][…]] in human recombinant receptors in mammalian cell"}, "[4]": {"molecular_target": "T3, 5-hydroxytryptamine receptor 1A (Homo sapiens, UniProt P08908)", "T3 sequence (P08908 whole entry)": "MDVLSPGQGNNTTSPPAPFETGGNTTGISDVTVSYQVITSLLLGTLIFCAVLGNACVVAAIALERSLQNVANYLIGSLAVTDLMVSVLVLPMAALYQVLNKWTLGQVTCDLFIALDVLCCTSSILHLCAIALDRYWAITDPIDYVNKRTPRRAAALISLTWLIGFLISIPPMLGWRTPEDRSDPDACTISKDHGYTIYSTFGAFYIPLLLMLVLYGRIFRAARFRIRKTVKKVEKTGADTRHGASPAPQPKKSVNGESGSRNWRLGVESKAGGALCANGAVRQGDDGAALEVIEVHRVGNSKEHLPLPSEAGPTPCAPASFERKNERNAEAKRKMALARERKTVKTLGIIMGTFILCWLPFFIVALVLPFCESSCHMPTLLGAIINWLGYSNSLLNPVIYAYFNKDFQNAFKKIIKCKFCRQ", "assay": "Binding affinity towards 5-HT1A receptor by the displacement of [3H]-8-OH-DPAT] in human recombinant receptors in mammalian cell", "outline": "(§3)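 Radioligand displacement binding at the named receptor preparation. Affinity reported as pKi, given as mean ± SE of 8–12 values.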"}, "[5]": {"molecular_target": "5-hydroxytryptamine receptor 6 (Homo sapiens, UniProt P50406)", "sequence (P50406 whole entry)": "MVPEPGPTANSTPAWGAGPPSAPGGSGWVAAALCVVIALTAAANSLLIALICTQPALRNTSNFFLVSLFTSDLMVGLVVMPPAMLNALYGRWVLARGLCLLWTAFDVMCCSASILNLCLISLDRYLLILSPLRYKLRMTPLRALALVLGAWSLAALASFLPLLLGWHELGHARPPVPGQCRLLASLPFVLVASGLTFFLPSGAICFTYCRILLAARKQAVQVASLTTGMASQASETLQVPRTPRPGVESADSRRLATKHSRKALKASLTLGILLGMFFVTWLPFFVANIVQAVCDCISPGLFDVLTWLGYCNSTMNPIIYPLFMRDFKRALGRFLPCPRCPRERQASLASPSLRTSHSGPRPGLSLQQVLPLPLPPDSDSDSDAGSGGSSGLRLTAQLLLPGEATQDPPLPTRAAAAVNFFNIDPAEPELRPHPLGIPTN", "assay": "Binding affinity towards human recombinant 5-hydroxytryptamine 6 receptor by the displacement of [3H]-5-CT]"}, "[6]": {"molecular_target": "Serotonin 3 (5-HT3) receptor", "assay": "Binding affinity towards 5-HT3 receptor by the displacement of [3H]GR-65630] in human recombinant receptors in mammalian cell", "assay_type": "protein-complex assay", "outline": "as §3"}, "[7]": {"molecular_target": "T1, 5-hydroxytryptamine receptor 7", "assay": "Binding affinity towards 5-HT7 receptor by the displacement of [3H]-5-CT] in human recombinant receptors in mammalian cell", "outline": "as §1"}, "[8]": {"molecular_target": "T4, 5-hydroxytryptamine receptor 2C (Homo sapiens, UniProt P28335)", "T4 sequence (P28335 whole entry)": "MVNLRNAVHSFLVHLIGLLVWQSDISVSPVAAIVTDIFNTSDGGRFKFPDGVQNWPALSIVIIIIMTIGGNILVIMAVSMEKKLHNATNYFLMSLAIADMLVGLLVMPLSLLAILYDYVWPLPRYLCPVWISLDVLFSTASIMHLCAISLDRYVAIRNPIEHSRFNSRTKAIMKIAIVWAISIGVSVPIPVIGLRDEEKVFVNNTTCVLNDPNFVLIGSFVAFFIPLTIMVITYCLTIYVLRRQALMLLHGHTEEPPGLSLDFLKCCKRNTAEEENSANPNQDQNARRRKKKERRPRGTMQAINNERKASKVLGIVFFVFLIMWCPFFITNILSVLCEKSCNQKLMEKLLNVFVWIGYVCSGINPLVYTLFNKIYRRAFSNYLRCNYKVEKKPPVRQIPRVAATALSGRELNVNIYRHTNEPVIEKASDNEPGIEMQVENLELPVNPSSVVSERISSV", "assay": "Binding affinity towards 5-HT2C receptor by the displacement of [3H]mesulergine] in human recombinant receptors in mammalian cell", "outline": "as §3"}, "[9]": {"molecular_target": "T2, Serotonin 2 (5-HT2) receptor", "assay": "Binding affinity towards 5-HT2 receptor by the displacement of [3H]-ketanserin] in rat cerebral cortex", "assay_type": "tissue-based", "outline": "as §2"}, "[10]": {"molecular_target": "5-hydroxytryptamine receptor 4 (Cavia porcellus, UniProt O70528)", "sequence (O70528 whole entry)": "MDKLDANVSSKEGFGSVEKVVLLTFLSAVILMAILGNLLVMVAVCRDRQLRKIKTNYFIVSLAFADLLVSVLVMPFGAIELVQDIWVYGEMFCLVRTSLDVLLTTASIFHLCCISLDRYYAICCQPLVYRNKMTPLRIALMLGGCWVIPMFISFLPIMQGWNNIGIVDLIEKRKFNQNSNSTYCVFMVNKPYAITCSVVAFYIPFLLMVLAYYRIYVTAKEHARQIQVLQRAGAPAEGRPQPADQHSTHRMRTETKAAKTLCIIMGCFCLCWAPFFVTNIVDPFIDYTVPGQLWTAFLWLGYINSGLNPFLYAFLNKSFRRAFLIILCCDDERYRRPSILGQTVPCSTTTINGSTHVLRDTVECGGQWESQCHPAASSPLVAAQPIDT", "assay": "Binding affinity towards 5-HT4 receptor by the displacement of [3H]GR-113808 in guinea-pig striatum", "assay_type": "tissue-based", "outline": "as §3"}}, "data": [{"smiles": "O=C1Nc2ccc(Cl)c3c2C1(CCCCN1CC=C(c2ccccc2)CC1)CCC3", "note": "(stereo not given)", "values": [{"measurement": "Ki", "setting": "[1]", "value": 5.01, "unit": "nM"}, {"measurement": "Log Ki", "setting": "[2]", "value": "> -6.5"}]}, {"smiles": "O=C1Nc2cccc3c2C1(CCCCN1CC=C(c2ccc(F)cc2)CC1)CCC3", "note": "(stereo not given)", "values": [{"measurement": "Log Ki", "setting": "[2]", "value": "> -7.18"}]}, {"smiles": "O=C1Nc2ccc(Cl)c3c2C1(CCCCN1CC=C(c2ccc(Cl)cc2)CC1)CCC3", "note": "(stereo not given)", "values": [{"measurement": "Ki", "setting": "[3]", "value": "> 1000", "unit": "nM"}, {"measurement": "Ki", "setting": "[1]", "value": 7.24, "unit": "nM"}, {"measurement": "Ki", "setting": "[4]", "value": 316, "unit": "nM"}, {"measurement": "Ki", "setting": "[5]", "value": "> 1000", "unit": "nM"}, {"measurement": "Log Ki", "setting": "[6]", "value": "> -6"}, {"measurement": "Log Ki", "setting": "[2]", "value": "> -6"}, {"measurement": "Ki", "setting": "[7]", "value": 7.24, "unit": "nM"}, {"measurement": "Ki", "setting": "[8]", "value": "> 1000", "unit": "nM"}, {"measurement": "Log Ki", "setting": "[9]", "value": "> -6"}, {"measurement": "Ki", "setting": "[10]", "value": "> 1000", "unit": "nM"}]}, {"smiles": "O=C1Nc2ccc(Cl)c3c2C1(CCCCN1CC=C(c2ccc(F)cc2)CC1)CCC3", "note": "(stereo not given)", "values": [{"measurement": "Ki", "setting": "[1]", "value": 2.04, "unit": "nM"}, {"measurement": "Log Ki", "setting": "[2]", "value": "> -6.64"}]}]}
